Screens deposited in PubChem by several laboratories.
Sampled rows, rich in hits. Any-hit rate of the full collection: about 1.2%.
Runt-SMMHC FRET = inhibitors of human RUNX1 Runt domain binding to CBFb-SMMHC | inhibition, % at 20 µM | AID 1434 | Q01196+Q13951 | actives 0.74% (n = 220,000) | Cerulean-Runt/Venus-CBFb-SMMHC FRET ratio 530/480, 1 h;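 active means mean inhibition across duplicate retests at 20 µM reaching about 50%, limit read from the data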;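 further: 0% = DMSO wells and 100% = wells with excess untagged CBFb-SMMHC; inhibitors lower the FRET ratio by blocking Runt binding to CBFb-SMMHC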
Target sequence (Q01196 whole entry, looked up, the tested form may be a part): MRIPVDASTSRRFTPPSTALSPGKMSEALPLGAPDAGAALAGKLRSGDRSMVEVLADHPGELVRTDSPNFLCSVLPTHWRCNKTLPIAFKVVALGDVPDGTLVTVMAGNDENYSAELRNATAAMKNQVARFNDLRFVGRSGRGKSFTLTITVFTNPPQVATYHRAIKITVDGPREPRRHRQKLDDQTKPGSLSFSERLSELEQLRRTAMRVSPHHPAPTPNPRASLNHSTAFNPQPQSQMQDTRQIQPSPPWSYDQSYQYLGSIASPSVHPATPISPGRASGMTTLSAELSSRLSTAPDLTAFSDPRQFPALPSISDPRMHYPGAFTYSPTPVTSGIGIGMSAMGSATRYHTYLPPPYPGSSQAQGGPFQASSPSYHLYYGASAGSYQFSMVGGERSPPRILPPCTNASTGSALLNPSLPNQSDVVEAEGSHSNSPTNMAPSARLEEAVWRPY
Target sequence (Q13951 whole entry, looked up, the tested form may be a part): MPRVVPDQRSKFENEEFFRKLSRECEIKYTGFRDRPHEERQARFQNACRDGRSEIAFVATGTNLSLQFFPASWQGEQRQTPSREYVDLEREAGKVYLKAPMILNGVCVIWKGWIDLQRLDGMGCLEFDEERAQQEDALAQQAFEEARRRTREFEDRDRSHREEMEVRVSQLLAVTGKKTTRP
Runt-CBFb FRET = blocks binding of human RUNX1 Runt domain to CBFb; Q01196+Q13951; Cerulean-Runt/Venus-CBFb FRET ratio 530/480, 1 h; inhibition, % at 20 µM; actives 0.46% (n = 220,000); AID 1496;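 active means inhibition over about 50% at 20 µM in the single-dose screen, limit read from the data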;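 further: 0% = DMSO wells and 100% = excess unlabeled CBFb competitor control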
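System: Cerulean-labeled Runt domain protein | Quantity: 100 nM of each labeled protein | Schedule: 1 h compound exposure, room temperature | Detection: Fluorescence energy transfer, 422 nm excitation, 530/480 nm emission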
RanGTP-Impb inh = inhibitors of RanGTP-importin-beta interaction, primary screen, biochemical, FRET, CFP-Ran, YFP-importin-beta, homogeneous | cell-free CFP-Ran/YFP-importin-beta FRET ratio | inhibition, % (test concentration not listed) | actives 1.1% (n = 300,000) | AID 2216;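 active means more than half of the replicate wells show a fall in the fluorescence ratio signal beyond about 16%, limit read from the data, passing the limit was not always enough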;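 further: 0% = DMSO wells and 100% = Ran loaded with GDP instead of GTP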
CaV13 ICDI inh = Primary screen for inhibitors of IQ motif and Ca2+-dependent inactivation inhibitor domain binding in CACNA1D, Förster resonance energy transfer in living cells, … | HEK cells, CFP/YFP FRET ICDI-IQ, plate reader, 10 min; percent FRET-ratio fall versus neutral wells | inhibition, % at 12.3 µM | actives 0.098% (n = 340,000);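 active means mean replicate inhibition of at least 30% and at least 1% of replicates passing that level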;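 further: 0% = median of the neutral control wells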
YIC FRET counter = counter-screen YIC FRET for RanGTP-importin-beta inhibitors; shares compounds with RanGTP-Impb inh; Purified YIC probe, intramolecular FRET ratio YFP/CFP; IC50, µM; actives 40% (n = 1,000);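 active means fitted half-maximal inhibitory concentration no more than tenfold above the top dose tested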
Active calls of the source: *; ? = inconclusive; . = not tested or not shown.

SMILES	Runt-SMMHC FRET	Runt-CBFb FRET	RanGTP-Impb inh	CaV13 ICDI inh	YIC FRET counter
CC(C)CCNC(=O)C(c1ccco1)N(Cc1ccc(F)cc1)C(=O)c1snc(C(N)=O)c1N (centres undefined)	0	-2	29*	-7	>50
CC(C)NC(=O)C1CC=CCC1C(=O)O (centres undefined)	2	0	25*	-6	>50
COc1ccc(-c2c(C)c3ccc(O)cc3oc2=O)cc1	.	.	19*	-5	22*
CCOC(=O)C1=C(C)NC2=C(C(=O)C(C(=O)OCC)C(c3ccc(OC)cc3)C2)C1c1ccccn1 (centres undefined)	75*	39	18*	-3	28*
O=C(Cc1cccs1)NC(Cc1c[nH]c2ccccc12)C(=O)O (centres undefined)	.	.	1	-4	.
Cc1cccc2cc(C#N)c(NCCNC(=S)NCCCN3CCOCC3)nc12	64*	40	19*	-4	48*
COC(=O)C1=C(C(=O)OC)C(C(=O)OC)N2C=CC=CC2=C1C(=O)OC (centres undefined)	.	.	.	-11	.
COc1ccc(OCC(=O)NNc2c3ccccc3nc3ccccc23)cc1	9	6	27*	-3	>50
CCCCCOc1ccc(C2NC(=O)NC2=O)cc1 (centres undefined)	4	2	3	-5	.
CCN(CC)CCN(C(=O)c1ccc(Br)s1)c1nc2cc3c(cc2s1)OCCO3	-3	0	4	-17	.
Cc1ccc(NC(=O)C2CC(=O)N(c3ccc4c5c(cccc35)CC4)C2)cc1 (centres undefined)	-2	-2	-5	-3	.
CC(NC(=O)C(=O)N1CCCCC1)C(c1cccs1)N1CCN(C)CC1 (centres undefined)	.	.	5	-7	.
CCOC(=O)c1c(N)n(CCOC(=O)c2cccs2)c2nc3ccccc3nc12	109*	45	23*	.	37*
COCCNC(=O)c1cc(-c2cccs2)on1	-2	1	1	-6	.
O=C(CCC1CCCN(C(=O)c2ccc3c(c2)OCO3)C1)NCc1ccc(F)c(F)c1 (centres undefined)	-5	1	5	-17	.
O=C(N/N=C1/SCC(=O)N1Cc1ccco1)c1ccccc1F	1	0	0	-5	.
C1=CCN(c2nc(N3CCOCC3)nc(N3CCCc4ccccc43)n2)CC1	.	.	.	-5	.
COc1cc2c(cc1OC)CN(Cc1cc(=O)oc3cc(C)c(Cl)cc13)CC2	-41	-18	23*	-3	>50
CCCS(=O)(=O)c1nc(S(=O)(=O)c2ccc(C)cc2)c(NCc2ccccn2)s1	0	3	5	2	.
Cc1cccn2c(=O)c3cc(C(=O)N4CCN(C(=O)c5ccco5)CC4)n(C)c3nc12	19	4	-2	.	.
O=C(Cc1ccccc1[N+](=O)[O-])N1CCc2ccccc2C1	6	0	-1	-4	.
COc1ccc(/C=C2\SC(=S)N(CC(=O)OCC(=O)Nc3ccc(C)cc3Cl)C2=O)cc1	-31	-12	18*	-2	>50
COc1ccc(C(=O)NCCNc2nc3c(C)cccc3cc2C#N)cc1	.	.	36*	-15	18*
O=c1[nH]c2c(s1)C(c1ccc(O)cc1)C1C3CCC(C3)C1S2 (centres undefined)	11	16	-2	-6	.
CC(C)Sc1nnc(CNC(=O)C23CC4CC(CC(C4)C2)C3)n1C1CCCCC1	-6	-8	20*	-5	>50
SMILES	Runt-SMMHC FRET	Runt-CBFb FRET	RanGTP-Impb inh	CaV13 ICDI inh	YIC FRET counter
N#Cc1ccccc1NC(=O)C1CC(=O)N(c2ccc3c4c(cccc24)CC3)C1 (centres undefined)	2	-1	22*	-3	>50
O=C(c1ccco1)N(Cc1cccc(Br)c1)C1CCS(=O)(=O)C1 (centres undefined)	.	.	0	-2	.
C[C@@H]1CN([C@H](C)CO)C(=O)Cc2cc(NC(=O)Nc3ccc4c(c3)OCO4)ccc2O[C@@H]1CN(C)CC1CC1	.	.	.	.	>50
O=C(NNc1c2ccccc2nc2ccccc12)C12CC3CC(CC(C3)C1)C2	9	11	24*	-18	>50
COC(=O)C1=CN(C2CC2)C=C(C(=O)OC)C1c1ccc(C(F)(F)F)cc1	123*	80*	26*	-5	19*
CC(C)Sc1ncc(S(=O)(=O)c2ccccc2)c(=O)[nH]1	1	2	?	-5	.
O=C(CC1SC(=NCC2CCCO2)NC1=O)Nc1cc([N+](=O)[O-])ccc1Cl (centres undefined)	0	1	-1	0	.
C=CCOc1c(Br)cc(CNc2ccc(NC(=O)C(C)C)c(OC)c2)cc1OC	-37	-14	27*	-3	>50
C[C@@H]1CN(c2ccc(N3CCNC[C@@H]3C)cc2C#N)C[C@H](C)O1	.	.	.	-8	.
O=C(NCCO)c1ccc2nc(-c3ccco3)c(-c3ccco3)nc2c1	-18	6	3	-8	.
CCOC(=O)c1sc2ncc([N+](=O)[O-])cc2c1N	-1	1	7	-5	.
CCOCCCNC(=O)NC(=O)CN1CCN(S(=O)(=O)c2ccc3c(c2)OCCO3)CC1	2	1	19*	-5	>50
Cc1cccc(C)c1NC(=O)C1c2cccc[n+]2CC(=O)N1Cc1cccs1 (centres undefined)	-2	0	23*	-14	>50
OCCNc1nc2ccccc2nc1NCCO	4	1	4	-19	.
CCOC(=O)c1cnc(-n2nc(C)cc2C)nc1Nc1ccc(C)cc1	-4	3	1	-4	.
Cc1ccc(-n2c(O)c(C=Nc3ccc4c(c3)OCO4)c3ccccc3c2=O)cc1C	-314	-2	19*	-9	28*
O=C(NCC1CCN(Cc2ccccc2Cl)CC1)Nc1ccccc1F	.	.	17*	-4	>50
CCCn1nc(NC(=O)CC(C)C)c2cc3cccc(C)c3nc21	.	.	20*	-7	32*
Cc1onc(-c2ccccc2)c1C(=O)Nc1cccc2nsnc12	25	10	22*	-5	37*
O=C(O)c1cccc(Nc2c3ccccc3nc3ccccc23)c1	.	.	20*	-2	>50
Nc1[nH]c(C(=O)c2ccc(Br)cc2)c(-c2ccc(Br)cc2)c1C(=O)NCc1ccc(-c2ccccc2)cc1	.	.	.	-4	.
COc1cc2c(cc1NC(=S)Nc1cccc3ccccc13)oc1ccccc12	3	8	18*	-6	>50
Cc1ccc2cc(C#N)c(N3CCCN(C(=S)NCCCN(C)C)CC3)nc2c1	.	.	19*	-18	25*
O=C(c1ccccc1)c1cnc(Nc2ccccc2Cl)s1	9	-1	-1	.	.
NC(=O)C1CCN(C(=O)Cn2cccc2C(=O)c2ccccc2)CC1	-2	1	1	-4	.
O=c1c2ccccc2sn1-c1cccc(Cl)c1	.	.	.	-6	.
